Test results reported in ChEMBL document CHEMBL4765418, “Discovery of novel quinazolinone derivatives as potential anti-HBV and anti-HCC agents” (Eur J Med Chem, 2020).
Activity calls are given as the source filed them. The rule behind the calls is not given here.

Tests used:
HepG2 [1] = assay: Antiproliferative activity against human HepG2 cells assessed as inhibition of cell proliferation after 72 hrs by MTT assay; assay type: functional, cell-based; settings: HepG2, 72 h
Procedure, shortened: (§1)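 Cells seeded in 96-well plates and grown 24 h to reach exponential growth, then exposed to test compounds in culture medium for 72 h. Viability read by MTT absorbance at 490 nm relative to untreated cells. IC50 is the concentration giving 50% inhibition of proliferation.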

[2] = Cytotoxicity against human HepG2 2.2.15 cells assessed as reduction in cell viability measured after 72 hrs by MTT assay; assay type: cell-based
Procedure, shortened: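 HepG2 2.2.15 cells (HBV-producing; grown in DMEM with 10% FBS, penicillin/streptomycin and 0.38 mg/mL G418) seeded in 96-well plates and grown 24 h, then treated 72 h with compounds. Viability read by MTT absorbance at 490 nm relative to untreated cells. CC50 is the dose causing 50% cell death.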

Hepatitis B virus [3] = assay: (§2) Antiviral activity against HBV infected in human HepG2.2.15 cells assessed as inhibition of DNA replication at 0.8 uM supplemented with fresh medium containing compound every 2 days for 6 days by RT-PCR analysis relative to control; assay type: functional; settings: HepG2 2.2.15, 144 h, time 6 day
Procedure, shortened: (§3)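 HepG2 2.2.15 cells (2×10^5/well, 24-well) left 24 h to recover from trypsinization, then given fresh medium with compound (single-point screen at 0.8 μM), renewed every 2 days for 6 days. Intracellular HBV DNA extracted and quantified by real-time PCR. IC50 is the dose giving 50% inhibition of DNA replication, taken from dose–response.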

HepG2 [4] = assay: Induction of apoptosis in human HepG2 cells assessed as chromatin condensation at 5 to 20 uM after 48 hrs by Hoechst 33342 staining based fluorescence microscopic analysis; assay type: functional, cell-based; settings: dose 5-20 µM
Procedure, shortened: (§4)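 HepG2 cells (5×10^4/well, six-well) exposed to 5, 10 or 20 μM for 48 h, washed with PBS, fixed in 4% paraformaldehyde 30 min, stained with Hoechst 33342 (20 μg/mL) 15 min at room temperature in the dark. Nuclear fragmentation and chromatin condensation scored by fluorescence microscopy.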

HepG2 [5] = assay: Induction of apoptosis in human HepG2 cells assessed as late apoptotic cells at 20 uM after 48 hrs by Annexin-V FITC/propidium iodide staining based fluorescence microscopic analysis (reference value: 1.11%); assay type: functional
HepG2 [6] = assay: Induction of apoptosis in human HepG2 cells assessed as viable cells at 20 uM after 48 hrs by Annexin-V FITC/propidium iodide staining based fluorescence microscopic analysis (reference value: 97.07%); assay type: functional; settings: read-out: Activity
[7] = Selectivity index, ratio of CC50 for human HepG2 2.2.15 cells to IC50 for antiviral activity against HBV infected in human HepG2.2.15 cells assessed as inhibition of DNA replication; assay type: toxicity, cell-based; settings: read-out: Ratio CC50/IC50
Hepatitis B virus [8] = assay: Antiviral activity against HBV infected in human HepG2.2.15 cells assessed as inhibition of DNA replication supplemented with fresh medium containing compound every 2 days for 6 days by RT-PCR analysis; assay type: functional, organism-based; settings: HepG2 2.2.15; procedure, shortened: as §3
SK-HEP1 = assay: Antiproliferative activity against human SK-HEP1 cells assessed as inhibition of cell proliferation after 72 hrs by MTT assay; assay type: functional, cell-based; settings: SK-HEP1, 72 h; procedure, shortened: as §1
HepG2 [9] = assay: Induction of apoptosis in human HepG2 cells assessed as late apoptotic cells at 10 uM after 48 hrs by Annexin-V FITC/propidium iodide staining based fluorescence microscopic analysis (reference value: 1.11%); assay type: functional
HepG2 [10] = assay: Induction of apoptosis in human HepG2 cells assessed as viable cells at 10 uM after 48 hrs by Annexin-V FITC/propidium iodide staining based fluorescence microscopic analysis (reference value: 97.07%); assay type: functional; settings: read-out: Activity
HepG2 [11] = assay: Induction of apoptosis in human HepG2 cells assessed as up regulation of Bad expression measured after 48 hrs by Western blot analysis; assay type: functional, cell-based
Procedure, shortened: (§5)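 HepG2 cells treated 5, 10 or 20 μM for 48 h, lysed; 40 μg protein/lane resolved by SDS-PAGE, transferred to PVDF, blocked in 5% nonfat milk, probed overnight at 4 °C with mouse anti-Bad, Bax, Bcl-2 or Bcl-xl, then secondary antibody 2 h. ECL detection; band densities expressed relative to GAPDH.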

Hepatitis B virus [12] = assay: Antiviral activity against HBV infected in human HepG2.2.15 cells assessed as inhibition of HBsAg production supplemented with fresh medium containing compound every 3 days for 6 days by EIA relative to control; assay type: functional, HepG2 2.2.15; settings: time 6 day
HepG2 [13] = assay: Induction of apoptosis in human HepG2 cells assessed as early apoptotic cells at 10 uM after 48 hrs by Annexin-V FITC/propidium iodide staining based fluorescence microscopic analysis (reference value: 1.68%); assay type: functional
HepG2 [14] = assay: Induction of apoptosis in human HepG2 cells assessed as late apoptotic cells at 5 uM after 48 hrs by Annexin-V FITC/propidium iodide staining based flow cytometric analysis (reference value: 1.11%)
HepG2 [15] = assay: Induction of apoptosis in human HepG2 cells assessed as early apoptotic cells at 5 uM after 48 hrs by Annexin-V FITC/propidium iodide staining based flow cytometric analysis (reference value: 1.68%)
HepG2 [16] = assay: Induction of apoptosis in human HepG2 cells assessed as down regulation of Bcl-xl expression measured after 48 hrs by Western blot analysis; assay type: functional, cell-based; procedure, shortened: as §5
HepG2 [17] = assay: Induction of apoptosis in human HepG2 cells assessed as necrotic cells at 10 uM after 48 hrs by Annexin-V FITC/propidium iodide staining based fluorescence microscopic analysis (reference value: 0.14%); assay type: functional
Hepatitis B virus [18] = assay: as §2, with “against lamivudine and entecavir-resistant” for “against”, “HBV harboring rtL180 M/rtM204V/rtT184L mutant” for “HBV”; assay type: functional; settings: HepG2 2.2.15, 144 h, time 6 day
HepG2 [19] = assay: Induction of apoptosis in human HepG2 cells assessed as viable cells at 5 uM after 48 hrs by Annexin-V FITC/propidium iodide staining based flow cytometric analysis (reference value: 97.07%); settings: HepG2, 48 h
Huh-7 = assay: Antiproliferative activity against human Huh-7 cells assessed as inhibition of cell proliferation after 72 hrs by MTT assay; assay type: functional, cell-based; settings: Huh-7, 72 h; procedure, shortened: as §1
HepG2 [20] = assay: Induction of apoptosis in human HepG2 cells assessed as down regulation of Bcl-2 expression measured after 48 hrs by Western blot analysis; assay type: functional, cell-based; procedure, shortened: as §5
HepG2 [21] = assay: Induction of apoptosis in human HepG2 cells assessed as nuclear fragmentation at 5 to 20 uM after 48 hrs by Hoechst 33342 staining based fluorescence microscopic analysis; assay type: functional, cell-based; settings: dose 5-20 µM; procedure, shortened: as §4
HepG2 [22] = assay: Induction of apoptosis in human HepG2 cells assessed as necrotic cells at 5 uM after 48 hrs by Annexin-V FITC/propidium iodide staining based flow cytometric analysis (reference value: 0.14%)
HepG2 [23] = assay: Induction of apoptosis in human HepG2 cells assessed as up regulation of Bax expression measured after 48 hrs by Western blot analysis; assay type: functional, cell-based; procedure, shortened: as §5
HepG2 [24] = assay: Induction of apoptosis in human HepG2 cells assessed as necrotic cells at 20 uM after 48 hrs by Annexin-V FITC/propidium iodide staining based fluorescence microscopic analysis (reference value: 0.14%); assay type: functional
HepG2 [25] = assay: Induction of apoptosis in human HepG2 cells assessed as early apoptotic cells at 20 uM after 48 hrs by Annexin-V FITC/propidium iodide staining based fluorescence microscopic analysis (reference value: 1.68%); assay type: functional

SMILES | IC50 (HepG2 [1]) [µM] | CC50 at 72 h [2] [µM] | inhibition at 0.8 µM (Hepatitis B virus [3]) [%] | selectivity ratio [7] | IC50 (Hepatitis B virus [8]) [µM] | inhibition (INH) (Hepatitis B virus [12]) [%] | inhibition at 0.8 µM (Hepatitis B virus [18]) [%] | also measured
COc1ccc(C(C)=O)cc1CSc1nc2ccc(OCCN(C)C)cc2c(=O)n1Cc1ccccc1 | 19 | > 10 | 15.6 | – | – | – | – | –
CN(C)CCCOc1ccc2nc(SCc3ccccc3)n(Cc3ccco3)c(=O)c2c1 | 5.44 | > 10 | 67.3 | > 17.2 | 0.58 | 4.55 | 64 | Activity (HepG2 [4]): Active; Activity (HepG2 [5]): 31.67%; viability at 20 µM (HepG2 [6]): 22.9%; IC50 (SK-HEP1): 6.75 µM; Activity (HepG2 [9]): 14.15%; viability at 10 µM (HepG2 [10]): 57.5%; Activity (HepG2 [11]): Dose-dependent effect; Activity (HepG2 [13]): 23.83%; Activity (HepG2 [14]): 4.88%; Activity (HepG2 [15]): 13.07%; Activity (HepG2 [16]): Dose-dependent effect; Activity (HepG2 [17]): 4.5%; viability at 5 µM (HepG2 [19]): 81.5%; IC50 (Huh-7): 6.42 µM; Activity (HepG2 [20]): Dose-dependent effect; Activity (HepG2 [21]): Active; Activity (HepG2 [22]): 0.49%; Activity (HepG2 [23]): Dose-dependent effect; Activity (HepG2 [24]): 5.12%; Activity (HepG2 [25]): 40.31%
CCN(CC)CCOc1ccc2nc(SCc3ccccc3)n(Cc3ccco3)c(=O)c2c1 | 17.3 | > 10 | 67.5 | > 15.9 | 0.63 | 13.64 | 58.9 | –
CCN(CC)CCOc1ccc2nc(SCc3cc(C(C)=O)ccc3OC)n(Cc3ccco3)c(=O)c2c1 | 17 | > 10 | 45.2 | – | – | – | – | –
COc1ccccc1CSc1nc2ccc(OCCCN(C)C)cc2c(=O)n1Cc1ccco1 | 6.76 | 8.38 | 34.4 | – | – | – | – | –
COc1ccccc1CSc1nc2ccc(OCCCN(C)C)cc2c(=O)n1Cc1cccs1 | 8.81 | > 10 | 21.6 | – | – | – | – | –
